Data as given in ChEMBL document CHEMBL4002589, “Tri- and Tetrasubstituted Pyridinylimidazoles as Covalent Inhibitors of c-Jun N-Terminal Kinase 3” (J Med Chem, 2017).

Experiments:
[1] = biological target: Mitogen-activated protein kinase kinase kinase 10 (Homo sapiens) (UniProt Q02779); test: Inhibition of MAP3K10 (unknown origin) assessed as residual activity at 1 uM relative to control
How it was run: (§1)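 Each inhibitor is tested at a single concentration, 1 µM or 0.5 µM depending on the compound. Results are reported as residual kinase activity.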

[2] = biological target: T1, Serine/threonine-protein kinase TAO2 (Homo sapiens) (UniProt Q9UL54); test: Inhibition of TAOK2 (unknown origin) assessed as residual activity at 1 uM relative to control; how it was run: as §1
T1 sequence (whole entry): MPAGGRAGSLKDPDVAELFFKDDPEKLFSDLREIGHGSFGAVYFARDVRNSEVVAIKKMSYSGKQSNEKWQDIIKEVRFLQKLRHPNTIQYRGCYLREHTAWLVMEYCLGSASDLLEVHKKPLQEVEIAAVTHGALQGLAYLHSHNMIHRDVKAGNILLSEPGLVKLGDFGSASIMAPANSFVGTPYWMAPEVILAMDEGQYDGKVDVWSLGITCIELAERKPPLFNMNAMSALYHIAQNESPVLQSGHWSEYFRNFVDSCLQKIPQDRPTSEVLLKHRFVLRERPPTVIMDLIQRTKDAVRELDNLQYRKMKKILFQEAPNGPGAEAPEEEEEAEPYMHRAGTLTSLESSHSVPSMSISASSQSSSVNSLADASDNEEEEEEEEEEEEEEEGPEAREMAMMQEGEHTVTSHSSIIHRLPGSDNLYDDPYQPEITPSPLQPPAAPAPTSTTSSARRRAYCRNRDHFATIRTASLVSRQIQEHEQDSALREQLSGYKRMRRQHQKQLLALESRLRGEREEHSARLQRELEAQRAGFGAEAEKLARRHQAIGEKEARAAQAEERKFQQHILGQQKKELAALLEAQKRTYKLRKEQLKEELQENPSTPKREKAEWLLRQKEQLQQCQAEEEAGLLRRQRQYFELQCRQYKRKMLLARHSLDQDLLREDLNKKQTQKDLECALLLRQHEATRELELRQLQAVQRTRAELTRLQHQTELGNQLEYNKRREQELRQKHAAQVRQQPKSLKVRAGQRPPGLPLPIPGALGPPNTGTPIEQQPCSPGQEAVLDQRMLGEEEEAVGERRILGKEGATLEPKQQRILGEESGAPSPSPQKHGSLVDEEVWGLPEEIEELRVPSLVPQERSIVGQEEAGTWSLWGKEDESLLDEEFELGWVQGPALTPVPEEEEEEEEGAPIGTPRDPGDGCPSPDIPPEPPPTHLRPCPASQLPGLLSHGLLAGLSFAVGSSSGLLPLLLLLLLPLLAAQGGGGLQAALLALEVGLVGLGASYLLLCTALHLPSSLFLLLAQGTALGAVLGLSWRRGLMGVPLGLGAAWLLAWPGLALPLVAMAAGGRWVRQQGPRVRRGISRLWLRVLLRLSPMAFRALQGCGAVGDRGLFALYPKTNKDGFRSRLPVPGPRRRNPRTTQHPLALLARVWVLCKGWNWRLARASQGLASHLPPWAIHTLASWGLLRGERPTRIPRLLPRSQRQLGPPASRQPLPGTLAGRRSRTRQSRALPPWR

[3] = Drug metabolism in human liver microsomes at 100 uM preincubated with NADPH regenerating system for 5 mins followed by addition of liver microsomes measured after 190 mins by LC-MS analysis; assay type: ADME, microsome; conditions: read-out: Drug metabolism

Mitogen-activated protein kinase kinase kinase 10 (Homo sapiens), sequence (Q02779 whole entry, looked up): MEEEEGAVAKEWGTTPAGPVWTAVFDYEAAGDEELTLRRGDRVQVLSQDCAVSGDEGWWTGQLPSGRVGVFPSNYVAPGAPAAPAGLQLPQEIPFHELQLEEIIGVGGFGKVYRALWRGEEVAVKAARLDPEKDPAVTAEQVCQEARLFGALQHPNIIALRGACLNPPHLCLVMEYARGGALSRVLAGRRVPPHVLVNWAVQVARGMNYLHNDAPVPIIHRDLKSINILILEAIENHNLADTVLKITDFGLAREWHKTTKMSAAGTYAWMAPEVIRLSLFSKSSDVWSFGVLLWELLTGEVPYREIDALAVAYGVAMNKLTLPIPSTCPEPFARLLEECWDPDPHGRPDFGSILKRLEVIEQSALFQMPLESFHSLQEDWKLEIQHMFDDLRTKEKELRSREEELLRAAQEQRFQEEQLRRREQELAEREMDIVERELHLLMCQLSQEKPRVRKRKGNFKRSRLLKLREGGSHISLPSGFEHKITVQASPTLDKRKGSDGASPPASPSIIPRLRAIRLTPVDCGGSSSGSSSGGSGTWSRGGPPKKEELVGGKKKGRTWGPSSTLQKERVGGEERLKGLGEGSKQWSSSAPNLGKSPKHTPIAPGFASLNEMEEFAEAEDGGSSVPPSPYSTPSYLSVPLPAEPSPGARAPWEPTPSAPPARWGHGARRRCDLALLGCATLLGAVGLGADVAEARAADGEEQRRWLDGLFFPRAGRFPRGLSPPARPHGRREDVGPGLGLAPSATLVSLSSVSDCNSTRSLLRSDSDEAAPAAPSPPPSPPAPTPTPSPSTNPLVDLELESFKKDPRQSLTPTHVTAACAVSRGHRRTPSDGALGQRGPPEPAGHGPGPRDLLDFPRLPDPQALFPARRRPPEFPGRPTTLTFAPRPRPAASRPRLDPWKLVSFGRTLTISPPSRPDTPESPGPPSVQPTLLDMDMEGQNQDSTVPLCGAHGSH

SMILES: C=CC(=O)Nc1cccc(C(=O)Nc2ccc(Nc3cc(-c4[nH]c(SC)nc4C)ccn3)cc2)c1
- Activity [1]: 10 to 29%
- Activity [2]: 10 to 29%
- metabolised at 190 min, 100 µM [3]: 31%
